Measured values of several laboratories.
Compare with care: the assays were run in different laboratories.

Compound | assay | system | setting | endpoint | result
Cc1cc(C)nc(Nc2ncc(C(=O)NCCc3c(C)[nH]c4ccccc34)cn2)c1 | metabolic stability | rat, liver microsomes | 1 µM | microsomal CLint | 185 µL/min/mg
Nc1nc2[nH]cc(CCc3ccc(C(=O)N[C@@H](CCC(=O)O)C(=O)O)cc3)c2c(=O)[nH]1 |  | human, plasma | intravenous, 500 mg/m², patients | clearance | 81.7 mL/min
COc1ccnc(C(=O)N[C@H]2COC(=O)[C@H](Cc3ccccc3)[C@@H](OC(=O)C(C)C)[C@H](C)OC2=O)c1OCOC(=O)C(C)C |  | rat | oral | LD50 | > 2000 mg/kg
Cc1c(C(=O)Nc2ccc(OC(F)(F)F)cc2)nc(-c2ccc(Cl)cc2Cl)n1-c1ccc(OS(=O)(=O)CCC(F)(F)F)cc1 | shake flask | aqueous buffer | pH 7.4 | logD | > 4
C[C@H]1COCCN1c1nc(NCc2cccnc2C(F)(F)F)c2cccnc2n1 | metabolic stability | rat, hepatocytes |  | hepatocyte CLint | 5 µL/min/10⁶ cells
NCCCNCCCCNCCCNc1cc2nc(-c3ccccc3Cl)[nH]c(=O)c2cc1F |  | male Sprague-Dawley rat | oral | LD50 | > 1000 mg/kg
N=c1c2c(-c3ccccc3)c(-c3ccccc3)n(Cc3ccccc3)c2ncn1[C@H]1CC[C@H](O)CC1 | metabolic stability | Sprague-Dawley rat, hepatocytes | 1 µM | scaled CLint | 19 mL/min/kg
NC(=O)[C@@H]1CC(F)(F)CN1C(=O)c1ccc(N2CC(F)(F)C2)c(OCC2CC2)n1 | metabolic stability | human, hepatocytes |  | hepatocyte CLint | 14 µL/min/10⁶ cells
C=CCNc1c(O)cc2c(O)c1C[C@@H](C)C[C@H](OC)[C@H](O)[C@@H](C)/C=C(\C)[C@H](OC(N)=O)[C@@H](OC)/C=C\C=C(/C)C(=O)N2 |  | human, plasma | intravenous, 400 mg/m², patients, infusion | clearance | 1630 mL/min
